Measurements collected from several papers.
Lines come from different studies, so protocols differ.
Read-out: cell growth or viability

SMILES	cell line	technique	time	quantity	result
CC(C)c1ccccc1[C@@H]1CCCN1C1CC2(CCN(c3ccc(C(=O)NS(=O)(=O)c4ccc(NC[C@H]5CC[C@](C)(O)CC5)c([N+](=O)[O-])c4)c(Oc4cnc5[nH]ccc5c4)c3)CC2)C1	OCI-Ly10	ATP luminescence	48 h	IC50	0.0026 µM
C=CC(=O)NC1CCN(c2ncc3ncnc(Nc4ccc(Oc5ccc6c(c5)ncn6C)c(C)c4)c3n2)CC1	Daoy			EC50	0.0744 µM
O=C(Nc1cnn2ccc(N3CCC[C@@H]3c3cc(F)ccc3F)nc12)N1CC[C@H](O)C1	KM12	ATP luminescence	72 h	IC50	0.01 µM
COc1cc2nc(N3CCN(C(=O)c4ccco4)CC3)nc(N)c2cc1OC	SUNE1	MTT	48 h	IC50	27.4 µM
CC1(C)CCC(CN2CCN(c3ccc(C(=O)NS(=O)(=O)c4ccc(NCC5CCOCC5)c([N+](=O)[O-])c4)c(Oc4cnc5[nH]ccc5c4)c3)CC2)=C(c2ccc(Cl)cc2)C1	OCI-Ly10	ATP luminescence	48 h	IC50	0.019 µM
Cc1c(C(=O)O)ccc2c3n(nc12)[C@@H]1[C@H](C3)N(CC2CC2)[C@@]2(C(=O)Nc3cc(Cl)ccc32)[C@H]1c1cccc(Cl)c1F	UACC-812	resazurin		GI50	0.027 µM
CO[C@]12C[C@@H](COC(=O)c3cncc(Br)c3)CN(C)[C@@H]1Cc1cn(C)c3cccc2c13	SUNE1	MTT	48 h	IC50	12.2 µM
O=C(NO)c1ccc(CNc2nc3cccc(-c4ccc5c(c4)OCO5)n3n2)cc1	KM12	SRB		GI50	0.56 µM
